Measured values as given in ChEMBL document CHEMBL1949535, “Synthesis and preliminary antibacterial evaluation of Linezolid-like 1,2,4-oxadiazole derivatives” (2012).
Converted amounts (≈) assume the structure as drawn.

Assays:
Assay type in all cases: functional
Streptococcus pyogenes [1] = assay: Antibacterial activity against erythromycin-resistant Streptococcus pyogenes 47 after 16 to 20 hrs by microbroth dilution method
Summary of the method: (§1)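 CLSI broth microdilution in Mueller-Hinton broth. Compound stocks in 100% DMSO, serially diluted two-fold to 0.12->256 mg/L. An equal volume of inoculum at 1 x 10⁶ CFU/mL was added to each well. Plates were incubated 16-20 h at 35 °C. MIC (mg/L) was taken as the lowest concentration with no visible growth. DMSO and uninoculated-medium controls were run in parallel.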

Staphylococcus aureus [2] = assay: Antibacterial activity against methicillin-sensitive Staphylococcus aureus ATCC 25923 after 16 to 20 hrs by microbroth dilution method
Summary of the method: (§2)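 CLSI broth microdilution in Mueller-Hinton broth. Compounds were dissolved in 100% DMSO and serially two-fold diluted to cover 0.12 to >256 mg/L. An equal volume of inoculum at 1 × 10⁶ CFU/mL was added, then plates were incubated at 35 °C for 16–20 h. MIC was the lowest concentration with no visible growth. DMSO and uninoculated-medium controls were run in parallel.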

Streptococcus pneumoniae = assay: Antibacterial activity against Streptococcus pneumoniae PEN-1 after 16 to 20 hrs by microbroth dilution method; details: PEN I; summary of the method: as §2
Staphylococcus aureus [3] = assay: Antibacterial activity against Staphylococcus aureus ATCC 43300 after 16 to 20 hrs by microbroth dilution method; summary of the method: as §2
Staphylococcus aureus [4] = assay: Antibacterial activity against methicillin-resistant glycopeptide-intermediate Staphylococcus aureus Mu50 after 16 to 20 hrs by microbroth dilution method; summary of the method: as §1
Serratia marcescens = assay: Antibacterial activity against Serratia marcescens Mel 522 after 16 to 20 hrs by microbroth dilution method; summary of the method: as §2
Streptococcus pyogenes [5] = assay: Antibacterial activity against erythromycin-resistant Streptococcus pyogenes 6 after 16 to 20 hrs by microbroth dilution method; summary of the method: as §1
Staphylococcus aureus [6] = assay: Antibacterial activity against methicillin-sensitive Staphylococcus aureus ATCC 29213 after 16 to 20 hrs by microbroth dilution method; summary of the method: as §2
Escherichia coli [7] = assay: Antibacterial activity against Escherichia coli 3350 after 16 to 20 hrs by microbroth dilution method; summary of the method: as §2
Streptococcus pyogenes [8] = assay: Antibacterial activity against erythromycin-sensitive Streptococcus pyogenes 9 after 16 to 20 hrs by microbroth dilution method; summary of the method: as §2
Streptococcus pyogenes [9] = assay: Antibacterial activity against erythromycin-sensitive Streptococcus pyogenes 3 after 16 to 20 hrs by microbroth dilution method; summary of the method: as §2
Streptococcus pyogenes [10] = assay: Antibacterial activity against erythromycin-resistant Streptococcus pyogenes 24 after 16 to 20 hrs by microbroth dilution method; summary of the method: as §1
Escherichia coli [11] = assay: Antibacterial activity against Escherichia coli ATCC 25922 after 16 to 20 hrs by microbroth dilution method; summary of the method: as §2
Streptococcus pyogenes [12] = assay: Antibacterial activity against Streptococcus pyogenes ATCC 19615 after 16 to 20 hrs by microbroth dilution method; summary of the method: as §1
Streptococcus pyogenes [13] = assay: Antibacterial activity against erythromycin-sensitive Streptococcus pyogenes 12 after 16 to 20 hrs by microbroth dilution method; summary of the method: as §2
Staphylococcus aureus [14] = assay: Antibacterial activity against methicillin-resistant Staphylococcus aureus C530 after 16 to 20 hrs by microbroth dilution method; summary of the method: as §1
Streptococcus pyogenes [15] = assay: Antibacterial activity against compound-resistant Streptococcus pyogenes 24 after 16 to 20 hrs by microbroth dilution method; summary of the method: as §1
Streptococcus pyogenes [16] = assay: Antibacterial activity against compound-resistant Streptococcus pyogenes 47 after 16 to 20 hrs by microbroth dilution method; summary of the method: as §1

Structure (SMILES)	MIC (Streptococcus pyogenes [1]) [µg/mL]	MIC (Staphylococcus aureus [2]) [µg/mL]	MIC (Streptococcus pneumoniae) [µg/mL]	MIC (Staphylococcus aureus [3]) [µg/mL]	MIC (Staphylococcus aureus [4]) [µg/mL]	MIC (Serratia marcescens) [µg/mL]	MIC (Streptococcus pyogenes [5]) [µg/mL]	MIC (Staphylococcus aureus [6]) [µg/mL]	MIC (Escherichia coli [7]) [µg/mL]	MIC (Streptococcus pyogenes [8]) [µg/mL]	MIC (Streptococcus pyogenes [9]) [µg/mL]	MIC (Streptococcus pyogenes [10]) [µg/mL]	MIC (Escherichia coli [11]) [µg/mL]	MIC (Streptococcus pyogenes [12]) [µg/mL]	MIC (Streptococcus pyogenes [13]) [µg/mL]	MIC (Staphylococcus aureus [14]) [µg/mL]	MIC (Streptococcus pyogenes [15]) [µg/mL]	MIC (Streptococcus pyogenes [16]) [µg/mL]
CC(=O)NCc1noc(-c2ccc(N3CCOCC3)cc2)n1	64 (≈ 212 µM)	> 256	128 (≈ 423 µM)	> 256	> 256	128 (≈ 423 µM)	128 (≈ 423 µM)	> 256	128 (≈ 423 µM)	128 (≈ 423 µM)	128 (≈ 423 µM)	64 (≈ 212 µM)	> 256	128 (≈ 423 µM)	128 (≈ 423 µM)	> 256		
CC(=O)NCc1noc(-c2ccc(N3CCOCC3)c(F)c2)n1	> 256	> 256	> 256	> 256	> 256	> 256	128 (≈ 400 µM)	> 256	128 (≈ 400 µM)	> 256	> 256	128 (≈ 400 µM)	128 (≈ 400 µM)	128 (≈ 400 µM)	128 (≈ 400 µM)	> 256		
CC(=O)NCc1noc(-c2cc(F)c(N3CCOCC3)c(F)c2)n1	128 (≈ 378 µM)	> 256	> 256	> 256	> 256	> 256	128 (≈ 378 µM)	> 256	128 (≈ 378 µM)	> 256	> 256	> 256	128 (≈ 378 µM)	128 (≈ 378 µM)	> 256	> 256		
CC(=O)NCc1noc(-c2cc(F)c(N3CCOCC3)c(F)c2F)n1	128 (≈ 359 µM)	> 256	> 256	> 256	> 256	> 256	128 (≈ 359 µM)	> 256	128 (≈ 359 µM)	> 256	> 256	> 256	128 (≈ 359 µM)	128 (≈ 359 µM)	> 256	> 256		
CC(=O)NCc1noc(-c2c(F)c(F)c(N3CCOCC3)c(F)c2F)n1	> 256	> 256	> 256	> 256	> 256	> 256	> 256	> 256	> 256	> 256	> 256	> 256	128 (≈ 342 µM)	> 256	> 256	> 256		
NC(=O)c1noc(-c2ccc(N3CCOCC3)cc2)n1	> 256	> 256	128 (≈ 467 µM)	> 256	> 256	128 (≈ 467 µM)	128 (≈ 467 µM)	> 256	128 (≈ 467 µM)	128 (≈ 467 µM)	128 (≈ 467 µM)	> 256	> 256	128 (≈ 467 µM)	128 (≈ 467 µM)	> 256		
NC(=O)c1noc(-c2ccc(N3CCOCC3)c(F)c2)n1	> 256	> 256	> 256	> 256	> 256	128 (≈ 438 µM)	128 (≈ 438 µM)	> 256	128 (≈ 438 µM)	> 256	128 (≈ 438 µM)	128 (≈ 438 µM)	128 (≈ 438 µM)	128 (≈ 438 µM)	128 (≈ 438 µM)	> 256		
NC(=O)c1noc(-c2cc(F)c(N3CCOCC3)c(F)c2)n1	128 (≈ 413 µM)	> 256	> 256	> 256	> 256	> 256	128 (≈ 413 µM)	> 256	128 (≈ 413 µM)	> 256	> 256	> 256	128 (≈ 413 µM)	128 (≈ 413 µM)	> 256	> 256		
NC(=O)c1noc(-c2cc(F)c(N3CCOCC3)c(F)c2F)n1	128 (≈ 390 µM)	> 256	> 256	> 256	> 256	> 256	128 (≈ 390 µM)	> 256	128 (≈ 390 µM)	> 256	> 256	> 256	128 (≈ 390 µM)	128 (≈ 390 µM)	> 256	> 256		
NC(=O)c1noc(-c2c(F)c(F)c(N3CCOCC3)c(F)c2F)n1	> 256	> 256	> 256	> 256	> 256	> 256	> 256	> 256	> 256	> 256	> 256	> 256	128 (≈ 370 µM)	> 256	> 256	> 256		
CO/N=C(\C(=O)N[C@@H]1C(=O)N2C(C(=O)O)=C(CSc3nc(=O)c(O)nn3C)CS[C@H]12)c1csc(N)n1 [CEFTRIAXONE]	< 0.12	1 (≈ 1.8 µM)	0.12 (≈ 0.216 µM)	8 (≈ 14.4 µM)	4 (≈ 7.21 µM)	< 0.12	< 0.12	4 (≈ 7.21 µM)	4 (≈ 7.21 µM)	< 0.12	< 0.12	< 0.12	0.12 (≈ 0.216 µM)	< 0.12	< 0.12	> 256		
CC[C@H]1OC(=O)[C@H](C)[C@@H](O[C@H]2C[C@@](C)(OC)[C@@H](O)[C@H](C)O2)[C@H](C)[C@@H](O[C@@H]2O[C@H](C)C[C@H](N(C)C)[C@H]2O)[C@](C)(O)C[C@@H](C)C(=O)[C@H](C)[C@@H](O)[C@]1(C)O [ERYTHROMYCIN]																	> 256	> 256
CC(=O)NC[C@H]1CN(c2ccc(N3CCOCC3)c(F)c2)C(=O)O1 [LINEZOLID]	1 (≈ 2.96 µM)	1 (≈ 2.96 µM)				128 (≈ 379 µM)	0.12 (≈ 0.356 µM)		> 256	1 (≈ 2.96 µM)	1 (≈ 2.96 µM)	0.12 (≈ 0.356 µM)	4 (≈ 11.9 µM)	1 (≈ 2.96 µM)	0.25 (≈ 0.741 µM)			
